Screens deposited in PubChem by The Scripps Research Institute Molecular Screening Center.
The list is not random: actives were taken first. Their share in the collection is about 1.2%.
proCasp7 act – activates human procaspase-7, counter-screen for procaspase-3 activators | recombinant procaspase-7, Ac-DEVD-pNA absorbance 405 nm; D23A/D198A/D206A triple mutant, cannot self-cleave; scale: DMSO 0, 5 µM enzyme 100 | P55210 | 0.093% of 330,000 active | activation, % at 8.5 µM;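 active = percent activation above the screen-wide mean plus 3 SD, cut at about 25% in these data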
Target sequence (P55210 whole entry D23A/D198A/D206A): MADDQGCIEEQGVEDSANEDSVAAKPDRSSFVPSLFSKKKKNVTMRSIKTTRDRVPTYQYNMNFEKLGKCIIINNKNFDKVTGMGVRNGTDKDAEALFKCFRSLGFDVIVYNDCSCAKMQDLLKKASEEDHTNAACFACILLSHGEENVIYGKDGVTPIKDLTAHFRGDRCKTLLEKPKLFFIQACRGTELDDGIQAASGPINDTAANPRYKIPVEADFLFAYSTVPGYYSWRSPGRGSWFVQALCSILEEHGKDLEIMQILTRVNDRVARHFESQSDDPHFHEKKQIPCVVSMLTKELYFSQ
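Assay system: Uncleavable procaspase-7 mutant enzyme | Input: 2 µM procaspase-7 mutant as dispensed | Timing: 1 h compound preincubation, 2 h substrate cleavage, 25 °C | Repeats: One well per compound | Control set: DMSO wells as 0%, DMSO with 5 µM added PC-7 as 100% | Technique: Epi-absorbance of released pNA at 405 nm, two timepoints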
proCasp3 act – activators of human procaspase-3 | 0.11% of 330,000 active | recombinant procaspase-3 D3A, Ac-DEVD-pNA absorbance 405 nm | activation, % at 8.5 µM;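 active = activation above the mean of all tested compounds plus 3 SD, cut at about 21% in these data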;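 also: 0% = DMSO alone and 100% = DMSO wells spiked with extra 5 µM PC-3 D3A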
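Assay system – Procaspase-3 D3A mutant · Benchmarks – DMSO low control, extra-enzyme high control · Technique – 405 nm absorbance of p-nitroaniline, reads at 0 and 120 min · Doses – 8.5 µM nominal · Measure – % activation between DMSO and enzyme-spiked controls · Also added – Ac-DEVD-pNA chromogenic peptide substrate · Schedule – 1 h compound preincubation, 2 h substrate hydrolysis at 25 °C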
PP5 primary – inhibitors of human protein phosphatase 5 (PP5). purified PP5c, OMFP substrate fluorescence. inhibition, % at 6.7 µM. P53041. 0.18% of 320,000 active;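 active = inhibition above the campaign's mean inhibition across all tested compounds plus 3 SD, cut at about 9.5% in these data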;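 also: 0% = DMSO only and 100% = 100 µM cantharidin control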
PP1 counter – counter-screen for PP5 inhibitors: inhibitors of human PP1-alpha | inhibition, % at 6.7 µM | 0.9% of 320,000 active | purified PP1alpha, OMFP fluorescence | P62136;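 active = inhibition above the mean inhibition of all tested compounds plus 3 SD, computed separately for each screening campaign, cut at about 15% in these data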
PC3 dual counter – counter-screen for dual procaspase-3/7 activators: human procaspase-3 activation; activation, % at 8.5 µM; shares compounds with proCasp7 act; AID 493114; 290 tested, under 10 active; recombinant PC-3 D3A, Ac-DEVD-pNA absorbance 405 nm; aspartates 9, 28, 175 changed to alanine; 100% = enzyme control;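 active = mean percent activation across triplicates above a set limit taken from the earlier primary procaspase-3 screen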;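 also: 0% = DMSO wells and 100% = DMSO wells with 5 µM added PC-3 D3A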
PC7 dual conf – procaspase-7 (human) activation, dual activator confirmation | shares compounds with proCasp7 act | recombinant procaspase-7, Ac-DEVD-pNA absorbance 405 nm; D23A/D198A/D206A mutant that cannot self-cleave | activation, % at 8.5 µM | 290 tested, under 10 active | AID 493115;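 active = mean activation above a set limit carried over from the earlier primary screen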;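 also: 0% = DMSO only and 100% = DMSO with added 5 µM PC-7 enzyme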
Active calls of the source: *; nt = no result given.

SMILES	proCasp7 act	proCasp3 act	PP5 primary	PP1 counter	PC3 dual counter	PC7 dual conf
COc1ccc2c(-c3ccc(SC)cc3)c(-c3ccc(S(C)(=O)=O)cc3)sc2c1	55*	43*	nt	nt	-28	-34
NC(=O)c1nsc(C(=O)N(c2ccccc2F)C(C(=O)NCc2ccccc2)c2ccc(O)cc2)c1N (stereo unspecified)	34*	18	2	5	-28	-36
C#CCOc1coc(COC(=O)c2ccccc2)cc1=O	-8	13	-2	-3	nt	nt
Cc1cc(C(=O)NC(CC(C)C)C(=O)O)cc(C)c1[N+](=O)[O-] (stereo unspecified)	26*	10	2	-1	3	1
CCO[C@H]1OC(C(=O)N2CCN(Cc3ccc4c(c3)OCO4)CC2)=C[C@@H](C)[C@@H]1CCCO	-10	-7	-6	-8	nt	nt
COc1ccc(S(=O)(=O)N2CCN(C(=O)COc3ccc(C)c(C)c3)CC2)cc1OC	39*	-2	1	0	1	-2
CC(O)CNC12CC3CC(CC(C3)C1)C2 (stereo unspecified)	-2	-10	-1	-6	nt	nt
c1ccc(Cn2c(-c3ccco3)nc3nc4ccccc4nc32)cc1	46*	12	2	3	-31	-36
Cc1ccc(S(=O)(=O)N2CCCCC2)cc1NC(=O)COC(=O)C1(C)CC1(Cl)Cl (stereo unspecified)	6	1	2	0	nt	nt
CCOC(=O)N1CCN(C(=O)c2cccc(S(=O)(=O)Nc3ccccc3Cl)c2)CC1	16	-11	-1	-4	nt	nt
Nc1ccccc1-c1nc2ccccc2c(=O)o1	34*	27*	-3	6	-30	-36
COc1cc(/C=N/n2nnnc2N)cc(Cl)c1OC	6	-16	0	-7	nt	nt
O=C1c2ccccc2C(O)(c2ccccc2)N1CCc1ccccc1 (stereo unspecified)	2	4	3	0	nt	nt
Cc1ccccc1N(C(=O)c1snc(C(N)=O)c1N)C(C(=O)NCc1ccccc1)c1ccc(O)cc1 (stereo unspecified)	40*	-98	0	0	-28	-35
CCOc1ccc2nc(-c3cc(NC(C)=O)ccc3O)sc2c1	31*	5	1	-5	2	-1
O=C(NCC1CCCN1S(=O)(=O)c1cccs1)c1cccc(Cl)c1 (stereo unspecified)	1	9	0	0	nt	nt
O=c1[nH]c(N/N=C/c2ccccc2)nc2ccccc12	38*	32*	2	3	-28	-28
C=CCNc1nc(N)c(C(=C(C#N)C#N)c2ccc(Br)cc2)s1	105*	12	3	11	-28	-35
Cn1c(C(=O)Nc2ccc3c(c2)OCCO3)cc2sccc21	14	-1	2	2	nt	nt
COCCOC(=O)C1=C(C)NC(C)=C(C(=O)OCCOC)C1/C=C/c1ccccc1OC	4	-14	2	-1	nt	nt
COc1ccc(C2CC(c3ccccc3Cl)=NN2c2ccc(S(N)(=O)=O)cc2)cc1 (stereo unspecified)	47*	27*	nt	nt	-29	-34
CNC(=S)N1N=C(c2cccs2)CC1c1ccc(F)cc1 (stereo unspecified)	-12	-5	4	-6	nt	nt
N#Cc1c(N)n(C2CCCCC2)c2nc3ccccc3nc12	62*	13	5	4	-29	-36
CCC1(c2ccc(OC)cc2)NC(=O)N(CC(=O)NC2CCCCC2C)C1=O (stereo unspecified)	-7	3	0	0	nt	nt
NS(=O)(=O)c1ccc(N2N=C(c3ccccc3)CC2c2cccc(Cl)c2)cc1 (stereo unspecified)	44*	39*	nt	nt	-31	-33
COc1ccc(NC2=CC(=O)CC(c3ccccc3)C2)cc1 (stereo unspecified)	26*	18	1	-8	0	-2
